The list is not random: actives were taken first. Their share in the collection is about 5.8%.
IDH1 R132H inh: blocks human IDH1 R132H reductase activity; 70,000 compounds, 0.18% hits; AID 624101; inhibition, % at 10 µM; diaphorase/resazurin fluorescence, 60 min; in the data active = inhibition above about 34%; inconclusive = no clear call, values can overlap the other calls; inactive = below about 11%;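 also: 0% = DMSO and 100% = no enzyme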
KDM4C inh: KDM4C (human) demethylase inhibition. 96,000 compounds, 0.15% hits. inhibition, % at 12.5 µM. Q9H3R0. GST-KDM4C 2-372, H3K9me3 peptide, LANCE TR-FRET;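 active = mean replicate inhibition above about 25%, with at least 55% of replicates also reaching it, limit read from the data, passing the limit was not always enough; inconclusive = only one of those two conditions met; inactive = neither condition met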
Target sequence (Q9H3R0 2-372 limits assumed): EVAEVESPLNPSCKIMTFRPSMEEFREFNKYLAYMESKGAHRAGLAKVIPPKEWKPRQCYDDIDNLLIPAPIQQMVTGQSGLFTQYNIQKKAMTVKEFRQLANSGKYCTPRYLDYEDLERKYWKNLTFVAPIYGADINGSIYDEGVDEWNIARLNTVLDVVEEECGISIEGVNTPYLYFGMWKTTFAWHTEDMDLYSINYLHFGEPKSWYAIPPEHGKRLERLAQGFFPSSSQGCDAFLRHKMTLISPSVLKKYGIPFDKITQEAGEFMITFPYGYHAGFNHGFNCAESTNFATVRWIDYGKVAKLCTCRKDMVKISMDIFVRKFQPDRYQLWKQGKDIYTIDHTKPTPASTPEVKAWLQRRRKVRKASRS
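System: N-terminal GST-fused human GASC-1 (KDM4C) fragment, residues 2-372; amount: enzyme final amount 10 nM; incubation: reaction 30 min RT, detection step 1 h RT; medium: HEPES buffer, pH 7.5, plus ascorbate; technique: LANCE TR-FRET, Eu antibody, ULight-streptavidin, EDTA, ex 340 nm, em 618/671 nm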
T cruzi growth-1: blocks T. cruzi growth in NIH3T3 culture; T. cruzi beta-gal in NIH3T3, GalScreen luminescence, 90 h; inhibition, % at 8.34 µM; 77,000 compounds, 5.9% hits; AID 624255;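 active = mean inhibition above about 93%, with at least 55% of replicates each passing it, limit read from the data, passing the limit was not always enough; inconclusive = only one of those two conditions holds; inactive = neither condition holds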
Pf Dd2 growth: inhibitors of Plasmodium falciparum Dd2 growth; P. falciparum Dd2 growth, SYBR Green, 72 h; hits give low values; activity change, % at 10 µM; 94,000 compounds, 2.3% hits; AID 1159554; in the data active = activity change below about -80%; inconclusive = no clear call, values can overlap the other calls
T cruzi growth-2: Trypanosoma cruzi proliferation inhibition | shares compounds with T cruzi growth-1 | T. cruzi beta-gal in NIH3T3, GalScreen luminescence, 90 h | inhibition, % at 8.35 µM | 5,600 compounds, 72% hits | AID 651739;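 active = mean replicate inhibition above about 95% and at least 55% of replicates individually reaching it, limit read from the data; inconclusive = only one of the two criteria is met; inactive = neither criterion is met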
T cruzi growth-3: blocks T. cruzi growth in NIH3T3 host cells | shares compounds with T cruzi growth-1 | T. cruzi beta-gal in NIH3T3, GalScreen luminescence, 90 h | inhibition, % at 2.09 µM | 5,600 compounds, 21% hits | AID 651740;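 active = mean inhibition above about 95%, with at least 55% of replicates also reaching it, limit read from the data; inconclusive = meets just one of the two conditions; inactive = meets neither condition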;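 also: plate controls were neutral control median for no effect and positive control median for full effect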
NIH3T3 tox: NIH/3T3 (mouse) viability loss | 5,600 compounds, 14% hits | shares compounds with T cruzi growth-1 | AID 651742 | cytotoxicity (signal decrease), % at 8.35 µM | NIH/3T3 viability, CellTiter-Glo ATP luminescence, 90 h;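 active = mean signal decrease across replicates above about 35% based on untreated-well scatter, with enough replicates individually passing, limit read from the data; inconclusive = no rule stated though some were filed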;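 also: 0% = median of neutral control wells and 100% = median of positive control wells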
NIH3T3 tox 2: kills mouse NIH/3T3 fibroblasts; shares compounds with T cruzi growth-1; NIH/3T3 viability, CellTiter-Glo ATP luminescence, 90 h; inhibition, % at 24.9 µM; 5,600 compounds, 56% hits; AID 651744;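 active = mean loss of cell viability signal at or above a set limit, and enough replicates individually reaching it; inconclusive = meets only the mean limit or only the replicate share; inactive = meets neither condition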;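 also: 0% = median of neutral control wells and 100% = median of positive control wells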
* hit, by the source's call; ? = inconclusive; / = no result shown.

SMILES	IDH1 R132H inh	KDM4C inh	T cruzi growth-1	Pf Dd2 growth	T cruzi growth-2	T cruzi growth-3	NIH3T3 tox	NIH3T3 tox 2
COC(=O)CCCCCCC(=O)N/N=C/c1ccc(OC)c(Br)c1	-1	/	/	/	/	/	/	/
Cn1nc(-c2ccc(NCCN3CCOCC3)c([N+](=O)[O-])c2)c2ccccc2c1=O	0	/	/	/	/	/	/	/
O=C(CCSc1nc2ccccc2s1)N1CCOCC1	0	/	/	/	/	/	/	/
O=C(Nc1ccccc1[N+](=O)[O-])c1ccc(CNc2nccc(-c3cccnc3)n2)cc1	0	/	/	/	/	/	/	/
C[C@H](CO)N1C[C@H](C)[C@H](CN(C)Cc2ccccc2)Oc2c(NC(=O)c3nc4ccccc4s3)cccc2C1=O	0	-1	99*	-25	103*	47	-4	?
CCCC#Cc1ccc2c(c1)O[C@H](CN(C)S(=O)(=O)c1cccc(OC)c1)[C@H](C)CN([C@@H](C)CO)S2(=O)=O	0	6	/	-20	/	/	/	/
COc1cccc(NC(=O)N(C)C[C@@H]2Oc3ncc(C#Cc4ccc(F)cc4)cc3C(=O)N([C@H](C)CO)C[C@H]2C)c1	0	-1	117*	-14	108*	102*	5	14
C[C@@H]1CN([C@H](C)CO)C(=O)c2ccccc2-c2ccccc2CO[C@@H]1CN(C)C(=O)Cc1ccccc1	-1	1	102*	0	21	-53	-2	11
CC1(C)C(=O)[C@@H]2O[C@@H]2[C@@]2(C)C1CC(=O)[C@]1(C)C2CC[C@@]2(C)[C@H](c3ccoc3)OC(=O)[C@H]3O[C@]321 (some centres not stated)	0	/	/	/	/	/	/	/
CC(C(=O)Nc1cccc(Br)c1)N(c1ccc(Cl)cc1)S(C)(=O)=O (configuration not stated)	0	/	/	/	/	/	/	/
CC(C)NC(=O)Nc1cccc2c1O[C@H](CN(C)Cc1ccc(C(=O)Nc3ccccc3N)cc1)[C@H](C)CN([C@H](C)CO)C2=O	0	0	/	-22	/	/	/	/
CCC(=O)N1CCCCN2[C@H](CO)[C@H](c3ccc(C#Cc4ccccc4F)cc3)[C@@H]2C1	/	-3	120*	-13	99*	88	69*	58*
CN(C)C(=O)c1cccc(-c2ccc3c(c2)[C@H]2[C@H](CCN2C(=O)C2CC2)[C@@H](CO)N3)c1	/	6	112*	-94*	93	48	-8	-7
C[C@H](CO)N1C[C@H](C)[C@@H](CN(C)Cc2ccc(C(=O)O)cc2)Oc2c(NC(=O)c3nc4ccccc4s3)cccc2C1=O	-10	0	42	9	/	/	/	/
COc1cccc(CNc2nc3ccccc3n2C)c1OC	-1	/	/	/	/	/	/	/
C[C@@H]1CN([C@@H](C)CO)S(=O)(=O)c2ccc(C#CC3CCCC3)cc2O[C@@H]1CN(C)S(C)(=O)=O	-1	0	?	13	84	47	10	67*
COc1ccc(-c2ccc([C@H]3[C@H]4CN(CC5CCOCC5)CCCCN4[C@H]3CO)cc2)cc1	/	0	-2	-22	/	/	/	/
OC[C@H]1Nc2ccc(-c3cccc(F)c3)cc2[C@H]2[C@@H]1CCN2Cc1ccncc1	/	5	106*	-47	104*	74	21	92*
COc1ccc2c3c([nH]c2c1)[C@H](CO)N(C(=O)Nc1ccc(F)cc1)CC31CN(Cc2cc(F)ccc2F)C1	/	-2	/	-75	/	/	/	/
COc1ccccc1-c1ccc2n(c1=O)C[C@H]1[C@H](CO)[C@@H](C(=O)Nc3nccs3)N(CC3CC3)[C@@H]21	/	3	?	-1	-1	-28	3	11
C[C@@H]1CN([C@@H](C)CO)C(=O)c2cc(-c3cncnc3)cnc2O[C@H]1CN(C)C(=O)Nc1ccc2c(c1)OCO2	3	0	98*	49	46	18	11	13
Cc1ccc(S(=O)(=O)N(C)C[C@H]2OCCCC[C@@H](C)Oc3ccc(NC(=O)Nc4ccc(C(F)(F)F)cc4)cc3C(=O)N([C@@H](C)CO)C[C@H]2C)cc1	/	0	/	-54	/	/	/	/
Cc1sc2nc3scc(CC(=O)NCCO)n3c(=O)c2c1C	0	/	/	/	/	/	/	/
CCCNC(=O)N1CCC2(CC1)CN(Cc1cccc(OC)c1)[C@H](CO)c1[nH]c3cc(OC)ccc3c12	/	-1	/	-74	/	/	/	/
C[C@H]1CN([C@@H](C)CO)C(=O)c2cccc(NC(=O)c3cnccn3)c2O[C@@H]1CN(C)Cc1ccc(C(=O)Nc2ccccc2N)cc1	/	0	102*	-94*	111*	63	31	?
SMILES	IDH1 R132H inh	KDM4C inh	T cruzi growth-1	Pf Dd2 growth	T cruzi growth-2	T cruzi growth-3	NIH3T3 tox	NIH3T3 tox 2
Cn1c(SCC(=O)Nc2ccc(Cl)c(Cl)c2)nnc1-c1ccc(Cl)c(Cl)c1	0	/	/	/	/	/	/	/
CC(C)C(=O)Nc1ccc2c(c1)C(=O)N(C)[C@@H]1CC[C@@H](CC(=O)NCc3ccc(F)cc3)O[C@H]1CO2	/	0	42	-13	/	/	/	/
COc1ccc(CN(C)C[C@H]2Oc3ccc(NC(=O)Nc4ccc5c(c4)OCO5)cc3CC(=O)N([C@H](C)CO)C[C@H]2C)cc1	2	0	99*	31	110*	20	1	8
O=C(c1ccncc1)N1CC[C@H]2[C@H](CO)Nc3ccc(-c4ccc(F)cc4)cc3[C@H]21	/	-2	99*	26	94	34	-12	3
C[C@@H]1CCCCO[C@@H](CN(C)C(=O)Nc2cccc3ccccc23)[C@H](C)CN([C@H](C)CO)C(=O)c2cc(N(C)C)ccc2O1	0	2	102*	-36	97*	73	-35	0
C[C@H](CO)N1C[C@H](C)[C@H](CN(C)Cc2ccc(C(F)(F)F)cc2)Oc2c(NC(=O)Nc3cccc4ccccc34)cccc2C1=O	/	-3	111*	-39	103*	73	34	30*
CC(=O)Nc1ccc(OCC(=O)Nc2ccc(Cl)c(Cl)c2)cc1	0	/	/	/	/	/	/	/
C[C@@H]1CN([C@@H](C)CO)S(=O)(=O)c2ccc(C#CCN(C)C)cc2O[C@H]1CN(C)Cc1cccnc1	0	1	98*	-32	108*	103*	14	43*
COc1cccc(S(=O)(=O)N(C)C[C@H]2OCc3ccccc3-c3c(n(C)c4ccccc34)C(=O)N([C@@H](C)CO)C[C@H]2C)c1	0	-3	74	-75	/	/	/	/
C[C@H](CO)N1C[C@H](C)[C@@H](CN(C)Cc2ccc3c(c2)OCO3)Oc2ccc(NS(=O)(=O)c3ccccc3)cc2C1=O	-2	0	-3	30	/	/	/	/
CC(C)(C)C1CCc2c(sc(NC(=O)CN3CCOCC3)c2C#N)C1 (configuration not stated)	0	/	/	/	/	/	/	/

Source: PubChem (Broad Institute)
